According to ChEMBL document CHEMBL4004891, “Antioxidant Properties of Novel Dimers Derived from Natural β-Elemene through Inhibiting H2O2-Induced Apoptosis” (ACS Med Chem Lett, 2017):
Calls of active or inactive are those of the source. The rule behind the calls is not given here.

Tests used:
[1] = test system: HUVEC; test: Cytoprotective activity against H2O2-induced cell injury in HUVEC assessed as decrease in LDH release pretreated for 24 hrs followed by H2O2-stimulation after 2 hrs; assay type: functional, cell-based; conditions: Homo sapiens
How it was run: (§1)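 Pretreatment 24 h at 0.1, 1 and 10 μM before 0.5 mM H2O2 for 2 h in HUVECs; LDH release, MDA content, SOD activity and NO secretion then measured.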

[2] = test system: HUVEC; test: Cytoprotective activity against H2O2-induced cell injury in HUVEC assessed as increase in nitric oxide level pretreated for 24 hrs followed by H2O2-stimulation after 2 hrs by DAF-FM-DA probe based fluorescent imaging analysis; assay type: functional; conditions: Homo sapiens; how it was run: as §1
[3] = test system: HUVEC; test: Cytoprotective activity against H2O2-induced cell injury in HUVEC assessed as increase in cell survival pretreated for 24 hrs followed by H2O2-stimulation after 2 hrs by MTT assay; assay type: functional, cell-based; conditions: Homo sapiens
How it was run: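 MTT survival of H2O2-injured HUVECs after pretreatment at 10, 1, 0.1 and 0.01 μM; compared with H2O2-only model group; EC50 derived from concentration–response; means ± SD, n = 3.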

[4] = test system: HUVEC; test: Cytoprotective activity against H2O2-induced cell injury in HUVEC assessed as inhibition of apoptosis by measuring late apoptotic cells at 10 uM pretreated for 24 hrs followed by H2O2-stimulation after 2 hrs by Annexin-V-APC/7AAD staining based flow cytometry (reference value: 10.78%); assay type: functional, Homo sapiens; design: scale not given: the % may be the effect or the level left
[5] = test system: HUVEC; test: Cytoprotective activity against H2O2-induced cell injury in HUVEC assessed as increase in SOD activity pretreated for 24 hrs followed by H2O2-stimulation after 2 hrs; assay type: functional, cell-based; conditions: Homo sapiens; how it was run: as §1
[6] = test system: HUVEC; test: Cytoprotective activity against H2O2-induced cell injury in HUVEC assessed as inhibition of apoptosis by measuring necrotic cells at 0.1 uM pretreated for 24 hrs followed by H2O2-stimulation after 2 hrs by Annexin-V-APC/7AAD staining based flow cytometry (reference value: 0.45%); assay type: functional, Homo sapiens; design: scale not given: the % may be the effect or the level left
[7] = test system: HUVEC; test: Cytoprotective activity against H2O2-induced cell injury in HUVEC assessed as decrease in MDA level pretreated for 24 hrs followed by H2O2-stimulation after 2 hrs; assay type: functional, cell-based; conditions: Homo sapiens; how it was run: as §1
[8] = test system: HUVEC; test: Cytoprotective activity against H2O2-induced cell injury in HUVEC assessed as cell survival at 1 uM pretreated for 24 hrs followed by H2O2-stimulation after 2 hrs by MTT assay (reference value: 60.21%); assay type: functional; conditions: Homo sapiens, read-out: Survival
[9] = biological target: c-Jun N-terminal kinase, JNK (Homo sapiens) (UniProt P45983+P53779+P45984); test: Inhibition of H2O2-induced JNK phosphorylation in HUVEC pretreated for 24 hrs followed by H2O2-stimulation after 2 hrs by western blot analysis
[10] = test system: HUVEC; test: Effect on total p38 MAPK protein level in HUVEC at 0.1 to 10 uM pretreated for 24 hrs followed by H2O2-stimulation for 2 hrs by western blot analysis; assay type: cell-based; conditions: human
[11] = test system: HUVEC; test: Cytoprotective activity against H2O2-induced cell injury in HUVEC assessed as inhibition of apoptosis by measuring late apoptotic cells at 0.1 uM pretreated for 24 hrs followed by H2O2-stimulation after 2 hrs by Annexin-V-APC/7AAD staining based flow cytometry (reference value: 10.78%); assay type: functional, Homo sapiens; design: scale not given: the % may be the effect or the level left
[12] = test system: HUVEC; test: Cytoprotective activity against H2O2-induced cell injury in HUVEC assessed as decrease in level of reactive oxygen species pretreated for 24 hrs followed by H2O2-stimulation after 2 hrs by DCFH-DA staining based fluorescence assay; assay type: functional; conditions: Homo sapiens
How it was run: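 DCF fluorescence imaging in HUVECs with or without pretreatment, exposed to H2O2; intensity expressed as percentage of control group fluorescence; means ± SD, n = 3.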

[13] = test system: HUVEC; test: Cytoprotective activity against H2O2-induced cell injury in HUVEC assessed as cell survival at 0.01 uM pretreated for 24 hrs followed by H2O2-stimulation after 2 hrs by MTT assay (reference value: 60.21%); assay type: functional; conditions: Homo sapiens, read-out: Survival
[14] = test system: HUVEC; test: Cytoprotective activity against H2O2-induced cell injury in HUVEC assessed as cell survival at 0.1 uM pretreated for 24 hrs followed by H2O2-stimulation after 2 hrs by MTT assay (reference value: 60.21%); assay type: functional; conditions: Homo sapiens, read-out: Survival
[15] = test system: HUVEC; test: Cytoprotective activity against H2O2-induced cell injury in HUVEC assessed as inhibition of apoptosis by measuring early apoptotic cells at 10 uM pretreated for 24 hrs followed by H2O2-stimulation after 2 hrs by Annexin-V-APC/7AAD staining based flow cytometry (reference value: 34.96%); assay type: functional, Homo sapiens; design: scale not given: the % may be the effect or the level left
[16] = test system: HUVEC; test: Cytoprotective activity against H2O2-induced cell injury in HUVEC assessed as inhibition of apoptosis by measuring viable cells at 10 uM pretreated for 24 hrs followed by H2O2-stimulation after 2 hrs by Annexin-V-APC/7AAD staining based flow cytometry (reference value: 53.8%); assay type: functional, Homo sapiens
[17] = test system: HUVEC; test: Cytoprotective activity against H2O2-induced cell injury in HUVEC assessed as inhibition of apoptosis by measuring early apoptotic cells at 1 uM pretreated for 24 hrs followed by H2O2-stimulation after 2 hrs by Annexin-V-APC/7AAD staining based flow cytometry (reference value: 34.96%); assay type: functional, Homo sapiens; design: scale not given: the % may be the effect or the level left
[18] = biological target: Mitogen-activated protein kinase; ERK1/ERK2 (Homo sapiens) (UniProt P27361+P28482); test: Inhibition of H2O2-induced ERK1/2 phosphorylation in HUVEC pretreated for 24 hrs followed by H2O2-stimulation after 2 hrs by western blot analysis; assay type: protein assay
[19] = test system: HUVEC; test: Cytotoxicity against HUVEC assessed as increase in cell viability at 0.1 to 50 uM after 24 hrs by MTT assay relative to control; assay type: cell-based; conditions: human
How it was run: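 Normal HUVECs incubated 24 h with 0.1−50 μM, no H2O2; viability by MTT assay; means ± SD, n = 3.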

[20] = biological target: MAP kinase p38 (Homo sapiens) (UniProt O15264+Q15759+Q16539+P53778); test: Inhibition of H2O2-induced p38 phosphorylation in HUVEC pretreated for 24 hrs followed by H2O2-stimulation after 2 hrs by western blot analysis
[21] = test system: HUVEC; test: Effect on total JNK protein level in HUVEC at 0.1 to 10 uM pretreated for 24 hrs followed by H2O2-stimulation for 2 hrs by western blot analysis; assay type: cell-based; conditions: human
[22] = test system: HUVEC; test: Cytoprotective activity against H2O2-induced cell injury in HUVEC assessed as level of reactive oxygen species by measuring fluorescence intensity at 0.1 to 10 uM pretreated for 24 hrs followed by H2O2-stimulation after 2 hrs by DCFH-DA staining based fluorescence assay (reference value: 3.3); assay type: functional, Homo sapiens
[23] = test system: HUVEC; test: Effect on total ERK1/2 protein level in HUVEC at 0.1 to 10 uM pretreated for 24 hrs followed by H2O2-stimulation for 2 hrs by western blot analysis; assay type: cell-based; conditions: human
[24] = test system: HUVEC; test: Cytoprotective activity against H2O2-induced cell apoptosis in HUVEC pretreated for 24 hrs followed by H2O2-stimulation for 2 hrs by Annexin-V-APC/7AAD staining based flow cytometry; assay type: functional; conditions: Homo sapiens
[25] = test system: HUVEC; test: Cytoprotective activity against H2O2-induced cell injury in HUVEC assessed as cell survival at 10 uM pretreated for 24 hrs followed by H2O2-stimulation after 2 hrs by MTT assay (reference value: 60.21%); assay type: functional; conditions: Homo sapiens, read-out: Survival
[26] = test system: HUVEC; test: Cytoprotective activity against H2O2-induced cell injury in HUVEC assessed as inhibition of apoptosis by measuring viable cells at 0.1 uM pretreated for 24 hrs followed by H2O2-stimulation after 2 hrs by Annexin-V-APC/7AAD staining based flow cytometry (reference value: 53.8%); assay type: functional, Homo sapiens
[27] = test system: HUVEC; test: Cytoprotective activity against H2O2-induced cell injury in HUVEC assessed as increase in cell viability at 10 uM pretreated for 24 hrs followed by H2O2-stimulation after 2 hrs by MTT assay; assay type: functional, cell-based; conditions: Homo sapiens
[28] = test system: HUVEC; test: Cytoprotective activity against H2O2-induced cell injury in HUVEC assessed as inhibition of apoptosis by measuring viable cells at 1 uM pretreated for 24 hrs followed by H2O2-stimulation after 2 hrs by Annexin-V-APC/7AAD staining based flow cytometry (reference value: 53.8%); assay type: functional, Homo sapiens
[29] = test system: HUVEC; test: Cytoprotective activity against H2O2-induced cell injury in HUVEC assessed as inhibition of apoptosis by measuring necrotic cells at 1 uM pretreated for 24 hrs followed by H2O2-stimulation after 2 hrs by Annexin-V-APC/7AAD staining based flow cytometry (reference value: 0.45%); assay type: functional, Homo sapiens; design: scale not given: the % may be the effect or the level left
[30] = test system: HUVEC; test: Cytoprotective activity against H2O2-induced cell injury in HUVEC assessed as inhibition of apoptosis by measuring early apoptotic cells at 0.1 uM pretreated for 24 hrs followed by H2O2-stimulation after 2 hrs by Annexin-V-APC/7AAD staining based flow cytometry (reference value: 34.96%); assay type: functional, Homo sapiens; design: scale not given: the % may be the effect or the level left
[31] = test system: HUVEC; test: Cytoprotective activity against H2O2-induced cell injury in HUVEC assessed as inhibition of apoptosis by measuring necrotic cells at 10 uM pretreated for 24 hrs followed by H2O2-stimulation after 2 hrs by Annexin-V-APC/7AAD staining based flow cytometry (reference value: 0.45%); assay type: functional, Homo sapiens; design: scale not given: the % may be the effect or the level left
[32] = test system: HUVEC; test: Cytoprotective activity against H2O2-induced cell injury in HUVEC assessed as inhibition of apoptosis by measuring late apoptotic cells at 1 uM pretreated for 24 hrs followed by H2O2-stimulation after 2 hrs by Annexin-V-APC/7AAD staining based flow cytometry (reference value: 10.78%); assay type: functional, Homo sapiens; design: scale not given: the % may be the effect or the level left

Sequence of Mitogen-activated protein kinase; ERK1/ERK2 (Homo sapiens) (P27361 whole entry, looked up): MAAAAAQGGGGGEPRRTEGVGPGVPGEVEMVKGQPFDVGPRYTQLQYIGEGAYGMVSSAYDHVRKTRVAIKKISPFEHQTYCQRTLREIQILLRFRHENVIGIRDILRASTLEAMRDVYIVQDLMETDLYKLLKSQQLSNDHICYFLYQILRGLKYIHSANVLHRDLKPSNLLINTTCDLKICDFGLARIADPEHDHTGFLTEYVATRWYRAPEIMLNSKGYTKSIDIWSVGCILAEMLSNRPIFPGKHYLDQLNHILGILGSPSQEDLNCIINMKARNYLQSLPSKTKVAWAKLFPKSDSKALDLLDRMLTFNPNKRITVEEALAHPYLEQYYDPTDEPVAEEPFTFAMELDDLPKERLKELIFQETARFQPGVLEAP
Sequence of Mitogen-activated protein kinase; ERK1/ERK2 (Homo sapiens) (P28482 whole entry, looked up): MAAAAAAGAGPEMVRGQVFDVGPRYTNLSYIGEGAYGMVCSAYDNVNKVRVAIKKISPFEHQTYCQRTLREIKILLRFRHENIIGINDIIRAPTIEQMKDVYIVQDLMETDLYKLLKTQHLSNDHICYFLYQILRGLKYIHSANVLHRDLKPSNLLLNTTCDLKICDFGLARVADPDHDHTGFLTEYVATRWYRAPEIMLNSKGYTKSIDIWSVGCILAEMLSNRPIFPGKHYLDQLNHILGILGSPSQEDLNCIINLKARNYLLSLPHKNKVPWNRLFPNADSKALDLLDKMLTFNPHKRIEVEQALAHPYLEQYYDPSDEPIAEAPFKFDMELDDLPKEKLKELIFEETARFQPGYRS

For `C=C[C@]1(C)CC[C@@H](C(=C)COC(=O)/C=C/C(=O)OCC(=C)[C@@H]2CC[C@@](C)(C=C)[C@H](C(=C)C)C2)C[C@H]1C(=C)C`, the Activity [1] was “Dose-dependent effect”, the Activity [2] was “Dose-dependent effect” and the Activity [3] was “Dose-dependent effect”. For the same compound, the EC50 [3] was 0.22 µM, the Activity [4] was 12.71% and the Activity [5] was “Dose-dependent effect”. The Activity [6] was 0.3%, the Activity [7] was “Dose-dependent effect” and the viability at 1 µM [8] was 85.5%. The inhibition [9] was “Dose-dependent effect”, the Activity [10] was “Non-Toxic” and the Activity [11] was 10.22%. The Activity [12] was “Dose-dependent effect”, the viability at 0.01 µM [13] was 65.5% and the viability at 0.1 µM [14] was 76.7%. For the same compound, the Activity [15] was 12.82%, the Activity [16] was 71.78% and the Activity [17] was 23.59%. For the same compound, the inhibition [18] was “Dose-dependent effect”, the Activity [19] was greater than 90% and the inhibition [20] was “Dose-dependent effect”. The Activity [21] was “Non-Toxic”, the Flu intensity [22] was 1.16 - 2.4 and the Activity [23] was “Non-Toxic”. The Activity [24] was “Dose-dependent effect”, the viability at 10 µM [25] was 97% and the Activity [26] was 58.55%. For the same compound, the Activity [27] was “Active”, the Activity [28] was 68.31% and the Activity [29] was 0.18%. It also gave an Activity [30] of 30.92%, an Activity [31] of 2.69% and an Activity [32] of 7.92%.
